Data taken from ChEMBL document CHEMBL4513216, “Probing the Open Global Health Chemical Diversity Library for Multistage-Active Starting Points for Next-Generation Antimalarials” (ACS Infect Dis, 2020).

Test: Toxicity liver stage against HepG2, at 10uM
Assay type: cell-based
Design: test concentration 10 uM, cell line HepG2-A16-CD81EGFP
Conditions: human, HepG2-A16-CD81EGFP cells; read-out: INHIBITION
Method in brief: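 Uninfected HepG2-A16-CD81EGFP cells, 3 × 10^3 per well, 1536-well, plated on prespotted compound at 10 μM final, parasite-free screening media added to match infected plates; puromycin 10 μM positive, DMSO 0.5% negative; run in parallel with 48 h PbLuc assay at 37 °C, 5% CO2; viability by CellTiter-Glo luminescence, normalized to controls.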

Row | SMILES | cytotoxicity at 10 µM [%]
1 | c1ccc(CN2CCOC[C@H]2c2nc(-c3ccncc3)c[nH]2)nc1 | -0.501
2 | Cn1ccnc1CN1C[C@@H](F)[C@@H](OCc2nc3cnccc3[nH]2)C1 | 3.39
3 | O=C(NC[C@H]1OC[C@@H](NC(=O)C2CCCC2)[C@@H]1O)c1ccncc1 | 5.45
4 | O=C1CC(c2cccnc2)c2c(c(C(=O)O)cn2-c2ccccc2F)N1 (configuration not stated) | 1.85
5 | COCC(=O)N1Cc2nccn2CC(Cn2ncccc2=O)C1 (configuration not stated) | 5.23
6 | Cc1noc(C)c1C(=O)N1CCC2(CC1)CC(Oc1ccccc1)CO2 (configuration not stated) | 11.8
7 | O=C(NCCN1CCCCC1)c1nc(-c2cccc3[nH]ccc23)no1 | 0.142
8 | CSc1ccc(C2CC(=O)Nc3c2c(=O)[nH]n3C(C)C)cc1 (configuration not stated) | 6.71
9 | COc1ccc(C2CC(=O)Nc3c2cnn3C)cc1 (configuration not stated) | 22
10 | CC(C)n1ncc2c1NC(=O)CSC2C(C)(C)C (configuration not stated) | 4.47
11 | Cc1ccoc1C(=O)N1CC[C@H]2OCC[C@@]2(COCc2ccncc2)C1 | 5.71
12 | CN1CC(Oc2ccccc2)=NC(SCC(=O)Nc2ccccc2Cl)=N1 | -9.19
13 | Cc1nn(C)c2c(=O)n(CC(=O)Nc3cc(Cl)cc(Cl)c3)nnc12 | 0.976
14 | Cc1cc2c(cc1C)OC1(C=C2)CCN(CC(=O)N2CCOCC2)CC1 | -10.4
15 | COCCCNC(=O)C(C)n1nc(-c2ccco2)cc(N)c1=O (configuration not stated) | 0.152
16 | COc1ccc(-c2cc3nc(CCNC(=O)CN(C)C)nn3cn2)cc1 | 1.98
17 | COc1ccccc1-c1ccc(C2CCCN(C(C)=O)C2)nc1 (configuration not stated) | -4.96
18 | CCN(Cc1ccncc1)c1cc(C2CCN2C(C)=O)nc(C)n1 (configuration not stated) | 5.25
19 | Cc1ccc(N2CC(c3nccc(C)n3)C2)nn1 | 8.82
20 | CNc1cc(C)nc(C2COCCN2CCc2ccc(F)cc2)n1 (configuration not stated) | 3.68
21 | Cc1nc(CN2CCCC(c3nc(C)n4c(C)c(C)sc34)C2)co1 (configuration not stated) | -21.7
22 | O[C@H]1CN(Cc2ccc3c(c2)OCCO3)CC[C@@]12CCCO2 | -2.92
23 | Cc1nc(C2CCCN2C(=O)Cc2ccc(F)cc2)ncc1C(N)=O (configuration not stated) | -18.2

Row | SMILES | cytotoxicity at 10 µM [%]
24 | Cc1cccc(C)c1NC(=O)c1n[nH]c(-n2cnnc2)n1 | -10.6
25 | CS(=O)(=O)N1CCCC(Cc2ccnc3ccncc23)CC1 (configuration not stated) | -12.8
26 | Cn1cc(C(=O)N2CCCC(c3cc(O)n(C)n3)C2)cn1 (configuration not stated) | -21.6
27 | Cc1nc(CNC(=O)NC2CC(C)(C)OC2(C)C)sc1C (configuration not stated) | -3.77
28 | N#CCCN(CCC#N)C(=O)COC1CCCCC1 | 0.631
29 | Cc1noc(C)c1C(=O)N1CCC(n2cccn2)CC1 | 3.82
30 | CCS(=O)(=O)CC(=O)Nc1cc(-c2cccc(F)c2F)n[nH]1 | 10.7
31 | CCSc1cc(C(=O)N(CC(F)F)C(C)C)ccn1 | 4.64
32 | O=C(NCc1ccc(Br)cc1F)C1(O)CCSCC1 | 6.4
33 | CN(C(=O)c1ccncc1Cl)c1ccccc1S(C)(=O)=O | 17.6
34 | COc1ccc2c(c1)CCCN2Cc1nc(C)c(C)o1 | 4.74
35 | COC(=O)C(O)C1CCN(CCc2ccc(C)cc2)CC1 (configuration not stated) | 15.2
36 | NC(=O)CNC1(c2ccc(Br)cc2)CCOCC1 | -0.717
37 | COc1cccc(C(O)CNC(=O)CC2CCCCC2)c1 (configuration not stated) | -2.11
38 | Cc1ncc2c(n1)CN(Cc1cccc3c1OCCO3)CC2 | -1.31
39 | COc1ccc(C(C)NC(=O)Nc2nnc(C)s2)cc1OC (configuration not stated) | 9.67
40 | C1CC(NCC2CC2)CN(Cc2noc(C3CC3)n2)C1 (configuration not stated) | -3.09
41 | COCCN(C)C(=O)Nc1ccc2c(ccn2CC(=O)N(C)C)c1 | 6.71
42 | Cn1cc(C(O)CNC(=O)c2cc(Br)ccc2Cl)cn1 (configuration not stated) | 2.06
43 | CCN(C(=O)NCCc1ccc(C)cc1C)C(C)CS(C)(=O)=O (configuration not stated) | 11.3
44 | Cc1nc2cc(C(=O)N(CCN(C)C)CCN(C)C)ccc2n1C | -9.01
45 | Cc1nn(CCC#N)c(C)c1CCC(=O)N(C)Cc1ccsc1 | -3.57
46 | CN(C)C(=O)C1CCN(Cn2ccc(-c3ccc(F)cc3)n2)CC1 | 6.19

Row | SMILES | cytotoxicity at 10 µM [%]
47 | O=C(NCCCNc1ccccn1)NCC1CCS(=O)(=O)C1 (configuration not stated) | 16
48 | Cc1noc(C)c1C(=O)N1CCCN(C)c2ccc(Cl)cc21 | 4.61
49 | COCc1noc(-c2cc(Cl)c3c(c2)OCCCO3)n1 | 0.174
50 | CN(CCCNC(=O)C1CCCN(C(N)=O)C1)S(C)(=O)=O (configuration not stated) | -4.76
51 | CC(CO)NC(=O)c1ccc(NCc2ccccc2)cc1 (configuration not stated) | -6.63
52 | CCC(NC(=O)NCC(=O)NC(C)C)c1cc(F)ccc1F (configuration not stated) | 0.447
53 | CCCOc1cc(F)ccc1NC(=O)NCc1noc(C)n1 | 7.83
54 | COCCCn1ccc(NCc2ccc(NC(C)=O)cc2)n1 | 2.33
55 | Cc1nc(C)c(COc2ccc(S(=O)(=O)N(C)C)cc2)s1 | -0.242
56 | O=C1CCC(C(=O)Nc2cnn(-c3ccccc3Cl)c2)N1 (configuration not stated) | -7.41
57 | O=C(OCc1cc(=O)n2cc(Br)ccc2n1)c1ccc2c(c1)OCO2 | -7.37
58 | Cc1ccc(OCC(=O)N(C)Cc2cccc(F)c2)cn1 | 27.6
59 | COc1ccc(NC(=O)CNc2cccc3c2CCCC3)c(OC)c1 | 16.5
60 | Cn1c(N2CCOCC2)nc2cc(C(=O)N3CC(O)CO3)ccc21 (configuration not stated) | 18.5
61 | Cn1cc(Cl)cc1C(=O)N1CCC2(CCCN(CC3CCC3)C2=O)C1 (configuration not stated) | 0.407
62 | CCCc1nc(CN(CC)C(=O)c2ccc(S(C)(=O)=O)cc2)no1 | -5.03
63 | CSCCc1c(-c2ccccc2)ncn1[C@H]1C[C@@H](C(=O)O)N(C)C1 | 0.471
64 | CC(C)Cn1cncc1CNC(=O)c1cccc(-n2cnnc2)c1 | -5.54
65 | NC(=O)c1csc(N2C[C@@H](CN3CCC(O)CC3)[C@@H](CO)C2)n1 | 0.984
66 | CN(CC(=O)N1CCOCC(CO)C1)Cc1ccccn1 (configuration not stated) | 0.382
67 | CCc1nc2c(c(NC3CC3)n1)CCN(C(=O)Cc1nonc1C)CC2 | 2.8
68 | Cc1nc(CC(=O)N2CCCC[C@H](N(C)C)C2)cs1 | 8.27
69 | Cc1cc(-n2nc(C3CC3)nc2-c2csnn2)ccn1 | 6.37

Row | SMILES | cytotoxicity at 10 µM [%]
70 | COc1cc(OC)nc(N2CCC3(CC2)OCCCC3O)n1 (configuration not stated) | 2.67
71 | O=C(c1cccc2ccnn12)N1CCC[C@H]1CN1CCCC1 | -144
72 | Cc1cc(C)cc(CN2CCN(C(=O)CCc3n[nH]c(C)n3)CC2=O)c1 | 0.108
73 | CCCc1cc(NCc2noc(COC)n2)n2nccc2n1 | 6.48
74 | COC1CCN(S(=O)(=O)N2CC[C@@](O)(C3CCC3)[C@H](C)C2)CC1 | 6.8
75 | CCn1ncnc1C1CC(=O)NCc2nc(N)sc21 (configuration not stated) | -4.78
76 | c1ccc(Oc2ncccc2CNCc2ccccn2)cc1 | -8.04
77 | CN(Cc1cccc2ncccc12)C(=O)CCC(F)(F)F | -3.05
78 | Cc1nn2c(N3CCCC(C#N)C3)cc(-c3ccccc3)nc2c1C (configuration not stated) | -0.828
79 | Cc1cc(Cc2ccc(S(=O)(=O)N3CCOCC3)cc2)c(=O)[nH]n1 | -13.1
80 | CCCNCc1ccc(-c2cc(N)nc3[nH]ccc23)cc1 | 19.8
81 | CCN(Cc1c(C)nn(C)c1C)C(=O)C1COc2ccccc2C1 (configuration not stated) | -0.91
82 | Cc1cc(C(=O)N2CCc3[nH]nc(-c4ccc5c(c4)OCO5)c3C2)no1 | -137
83 | Cc1nn(CCn2ccnc2-c2cc3n(n2)CCCNC3)c(C)c1Cl | -8.52
84 | O=C(CCc1ccsc1)N1CCC(Cc2ccc(CO)cc2)C1 (configuration not stated) | 14.7
85 | O=C(NCCCc1ccncc1)C1CCCN(Cc2ccco2)C1 (configuration not stated) | 20.1
86 | CC(NC(=O)NCCNc1ccccn1)c1cccs1 (configuration not stated) | 1.48
87 | CC(C)c1nc(CN2CCCC2Cn2cccn2)no1 (configuration not stated) | -0.121
88 | CCc1csc(C2CCCN(C(=O)c3ccco3)C2)n1 (configuration not stated) | 2.56
89 | CCc1noc(CN2CCN(c3nccs3)CC2)n1 | -1.46
90 | O=C(CNc1cc(F)ccc1OCC1CCCO1)N1CCOCC1 (configuration not stated) | -12.6
91 | CCc1ncncc1C(=O)N1CCCN(Cc2ccccc2C)CC1 | 0.977
92 | O=C(COCc1ccco1)Nc1cc(C(F)(F)F)c[nH]c1=O | -2.57

Row | SMILES | cytotoxicity at 10 µM [%]
93 | CCNc1cc2c(nn1)CCN(C(=O)c1ccc(-n3cnnc3)cc1)C2 | -3.51
94 | COc1c(C2CCCN2CC(=O)NCc2ccccn2)c(C)nn1C (configuration not stated) | -0.671
95 | CC(C)Sc1ncccc1C(=O)NCc1cccc(N(C)C)c1 | -3.42
96 | COCc1nc(C(=O)N2CCCC(n3ccnc3C(C)C)C2)cs1 (configuration not stated) | -30.8
97 | CCC(O)CN1CCN(C(=O)c2sccc2C2CC2)CC1 (configuration not stated) | -14.6
98 | CCc1nc(C2CCCN(C(=O)c3cccc(C(N)=O)c3)C2)no1 (configuration not stated) | -22.2
99 | CC(C)c1nccn1C1CCCN(C(=O)c2ccc3[nH]cnc3c2)C1 (configuration not stated) | -8.24
100 | O=C(CCc1ccc2c(c1)OCO2)N1CCCC(n2cccn2)C1 (configuration not stated) | -15.8
101 | CCN(Cc1nc2c(cnn2C)c(=O)[nH]1)Cc1ccccc1C | -10.2
102 | Cc1noc(C)c1C(=O)NCC(C)N(C)C (configuration not stated) | -8.4
103 | Cc1cc(C)n(CC2CCCN2CC(=O)N(C)C)n1 (configuration not stated) | -7.86
104 | Cn1ccnc1Sc1ccc(N)cn1 | 3.08
105 | Cc1nc(CN2C(=O)CCC23CCN(Cc2ccccn2)CC3)cs1 | -2.71
106 | CN1CCN(C[C@@H]2OC[C@H]3CN(Cc4cccc(F)c4)CC[C@H]32)CC1 | -10.3
107 | CS(=O)(=O)N1CCOCC2(CCN(C(=O)c3ccncc3)CC2)C1 | 2.78
108 | CC(=O)N1CCO[C@H]2[C@H](OCCCn3cccn3)CC[C@@H]21 | 7.16
109 | COc1ccc(CN2CCn3cc(CNC(=O)C4CCC4)nc3C2)cc1 | 5.42
110 | COc1cccc(-c2n[nH]cc2CNC2CCC(O)CC2)c1 (configuration not stated) | -0.874
111 | O=C(c1ccccn1)N1CCn2cnc(COCC3CC3)c2C1 | 11.4
112 | CNC(=O)[C@H]1C[C@H]2CN(C(=O)NCCc3ccccc3)C[C@@H]1O2 | 2.89
